In ChEMBL document CHEMBL3763097, “Synthesis and biological evaluation of 5,10-dihydro-11H-dibenzo[b,e][1,4]diazepin-11-one structural derivatives as anti-cancer and apoptosis inducing agents” (Eur J Med Chem, 2016) one finds IC50 data, which are given here for 13 compounds.

For assay [1], the system named is MCF7. As to the kind of experiment: Cytotoxicity against human MCF7 cells assessed as growth inhibition after 72 hrs by MTT assay. Type of assay: functional, cell-based. The following applies: MCF7, 72 h. The gist of the method:
(§1)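 Cells in RPMI 1640 (PC-3, A549, MDA-MB-231) or DMEM (U87MG, MCF-7) with 10% FBS, passages 4-10, were seeded at 3000-5000 per well and left 24 h. Compounds in DMSO/medium were added for 72 h; DMSO served as control. MTT (5 mg/mL) was added for 4 h and formazan dissolved in DMSO. Absorbance was read at 570 nm minus 630 nm. % inhibition was taken versus DMSO, with IC50 by probit; mean ± SD of three experiments in triplicate.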
(In general: Tetrazolium assays rely on reduction of a dye to a coloured formazan, in cell work by metabolically active cells.)

For assay [2], the system named is MDA-MB-231. As to the kind of experiment: Cytotoxicity against human MDA-MB-231 cells assessed as growth inhibition after 72 hrs by MTT assay. In kind it is functional, cell-based. The following applies: MDA-MB-231, 72 h. The gist of the method:
as §1

For assay [3], the system named is A549. Kind of assay: Cytotoxicity against human A549 cells assessed as growth inhibition after 72 hrs by MTT assay. In kind it is functional, cell-based. The conditions noted are these: A549, 72 h. The procedure, abridged:
as §1

Assay [4] is described as follows: Cytotoxicity against human U87MG cells assessed as growth inhibition after 72 hrs by MTT assay. Type of assay: functional, cell-based, U-87MG ATCC. The conditions noted are these: U-87 MG. The procedure, abridged:
as §1

Assay [5] can be described thus: Cytotoxicity against human PC3 cells assessed as growth inhibition after 72 hrs by MTT assay. Type of assay: functional, cell-based. The following applies: PC-3, 72 h. The gist of the method:
as §1

SMILES strings stand for the structures.

One may read the IC50 as the concentration needed to halve the response being measured. Turning to `O=C1c2ccccc2Nc2ccccc2N1Cc1cn(Cc2ccc(F)cc2)nn1`, the IC50 in assay [1] is > 50 µM; in assay [2] it was 4.08 µM; in assay [3] it was 26.7 µM; in assay [4], 37.7 µM; in assay [5] it was 17.3 µM.

`O=C1c2ccccc2Nc2ccccc2N1Cc1cn(Cc2ccc([N+](=O)[O-])cc2)nn1`: the IC50 is 0.93 µM in assay [1]; 42.6 µM in assay [2]; 47.9 µM in assay [3]; 32.9 µM in assay [4]; > 50 µM in assay [5].

Regarding `O=C1c2ccccc2Nc2ccccc2N1Cc1cn(Cc2ccc(OC(F)(F)F)cc2)nn1`, the IC50 in assay [1] is 29.6 µM; in assay [2] it was > 50 µM; in assay [3] it was > 50 µM; in assay [4] it was > 50 µM; in assay [5], > 50 µM.

As for `O=C1Nc2ccccc2Nc2ccccc21`, the IC50 in assay [1] is > 50 µM; in assay [2] it was > 50 µM; in assay [3], 37.1 µM; in assay [4], 8.97 µM; in assay [5] it was 41.9 µM.

On to `O=C1c2ccccc2Nc2ccccc2N1Cc1cn(Cc2ccc(Cl)cc2)nn1`, for which the IC50 was determined as 39 µM in assay [1]; 2.31 µM in assay [2]; 4.97 µM in assay [3]; 24.3 µM in assay [4]; 1.12 µM in assay [5].

As to `COc1ccc(OC)c(Cn2cc(CN3C(=O)c4ccccc4Nc4ccccc43)nn2)c1`, the IC50 was 7.48 µM in assay [1]; 3.5 µM in assay [2]; 13.3 µM in assay [3]; 31.2 µM in assay [4]; > 50 µM in assay [5].

`O=C1c2ccccc2Nc2ccccc2N1Cc1cn(Cc2cccc([N+](=O)[O-])c2)nn1`: the half-inhibitory concentration (IC50) in assay [1] is 0.65 µM; in assay [2], 1.52 µM; in assay [3], > 50 µM; in assay [4], 39.4 µM; in assay [5] it was 0.47 µM.

As for `COc1cc(Cn2cc(CN3C(=O)c4ccccc4Nc4ccccc43)nn2)cc(OC)c1OC`, the IC50 was 10.3 µM in assay [1]; 0.43 µM in assay [2]; 8.78 µM in assay [3]; 1.78 µM in assay [4]; > 50 µM in assay [5].

For the compound `C#CCN1C(=O)c2ccccc2Nc2ccccc21`, the IC50 was 7.63 µM in assay [1]; 16.5 µM in assay [2]; 19 µM in assay [3]; 22.2 µM in assay [4]; 0.98 µM in assay [5].

Turning to `O=c1[nH]cc(F)c(=O)[nH]1` [FLUOROURACIL], the IC50 in assay [3] was 3.47 µM; in assay [4] it was 3.61 µM; in assay [5], 1.44 µM.

With `O=C1c2ccccc2Nc2ccccc2N1Cc1cn(Cc2ccccc2F)nn1`, the IC50 was 5.27 µM in assay [1]; > 50 µM in assay [2]; 11.3 µM in assay [3]; 48.2 µM in assay [4]; 8.63 µM in assay [5].

`O=C1c2ccccc2Nc2ccccc2N1Cc1cn(Cc2cccc(F)c2)nn1`: the IC50 turned out to be 4.12 µM in assay [1]; 3.53 µM in assay [2]; 8.37 µM in assay [3]; 2.06 µM in assay [4]; 7.21 µM in assay [5].

`O=C1c2ccccc2Nc2ccccc2N1Cc1cn(Cc2cccc3c2OCO3)nn1`: the IC50 worked out at 17.8 µM in assay [1]; 10.2 µM in assay [2]; 10.7 µM in assay [3]; 13.5 µM in assay [4]; 10.7 µM in assay [5].
